From ChEMBL document CHEMBL5696442, “Discovery of type II inhibitors of TGFβ-activated kinase 1 (TAK1) and mitogen-activated protein kinase kinase kinase kinase 2 (MAP4K2)” (J Med Chem, 2015) come the findings set out here.

Assay [1] concerns the target Mitogen-activated protein kinase kinase kinase kinase 4 (Homo sapiens, UniProt O95819). Kind of assay: Inhibition of ZC1/HGK Lys1 labeling site in human A-375 cells at 0.5 uM by KiNativ Profiling analysis relative to control. Type of assay: cell-based.
Assay [2] deals with RAC-alpha serine/threonine-protein kinase (Homo sapiens) (UniProt P31749). Kind of assay: Inhibition of AKT1 ATP Loop labeling site in human A-375 cells at 0.5 uM by KiNativ Profiling analysis relative to control. Type of assay: cell-based. Put shortly: (§1)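 Live A375 melanoma cells were treated with compound at 5 or 0.5 μM, then lysed. The lysates were labeled with a lysine-reactive ATP or ADP-biotin probe. Kinase protection from probe labeling was measured by KiNativ.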
Sequence of RAC-alpha serine/threonine-protein kinase (Homo sapiens) (P31749 whole entry): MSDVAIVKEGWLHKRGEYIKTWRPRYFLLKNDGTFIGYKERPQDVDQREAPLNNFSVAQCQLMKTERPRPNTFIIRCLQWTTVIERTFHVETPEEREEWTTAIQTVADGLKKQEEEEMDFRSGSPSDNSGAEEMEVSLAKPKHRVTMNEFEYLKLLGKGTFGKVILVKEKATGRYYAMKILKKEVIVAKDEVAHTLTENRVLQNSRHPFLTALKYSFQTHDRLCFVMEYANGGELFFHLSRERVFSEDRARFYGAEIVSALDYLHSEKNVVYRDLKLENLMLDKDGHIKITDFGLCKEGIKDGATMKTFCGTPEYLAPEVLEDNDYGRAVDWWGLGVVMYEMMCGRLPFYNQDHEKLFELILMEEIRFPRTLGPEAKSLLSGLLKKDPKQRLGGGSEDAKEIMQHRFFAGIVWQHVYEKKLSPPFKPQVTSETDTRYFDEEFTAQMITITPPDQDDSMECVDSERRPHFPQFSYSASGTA

The target of assay [3] is Tyrosine-protein kinase Fer (Homo sapiens, UniProt P16591). The experiment in a line: Inhibition of FER ACT labeling site in human A-375 cells at 0.05 uM by KiNativ Profiling analysis relative to control. Format: cell-based.
Sequence of Tyrosine-protein kinase Fer (P16591 whole entry, looked up): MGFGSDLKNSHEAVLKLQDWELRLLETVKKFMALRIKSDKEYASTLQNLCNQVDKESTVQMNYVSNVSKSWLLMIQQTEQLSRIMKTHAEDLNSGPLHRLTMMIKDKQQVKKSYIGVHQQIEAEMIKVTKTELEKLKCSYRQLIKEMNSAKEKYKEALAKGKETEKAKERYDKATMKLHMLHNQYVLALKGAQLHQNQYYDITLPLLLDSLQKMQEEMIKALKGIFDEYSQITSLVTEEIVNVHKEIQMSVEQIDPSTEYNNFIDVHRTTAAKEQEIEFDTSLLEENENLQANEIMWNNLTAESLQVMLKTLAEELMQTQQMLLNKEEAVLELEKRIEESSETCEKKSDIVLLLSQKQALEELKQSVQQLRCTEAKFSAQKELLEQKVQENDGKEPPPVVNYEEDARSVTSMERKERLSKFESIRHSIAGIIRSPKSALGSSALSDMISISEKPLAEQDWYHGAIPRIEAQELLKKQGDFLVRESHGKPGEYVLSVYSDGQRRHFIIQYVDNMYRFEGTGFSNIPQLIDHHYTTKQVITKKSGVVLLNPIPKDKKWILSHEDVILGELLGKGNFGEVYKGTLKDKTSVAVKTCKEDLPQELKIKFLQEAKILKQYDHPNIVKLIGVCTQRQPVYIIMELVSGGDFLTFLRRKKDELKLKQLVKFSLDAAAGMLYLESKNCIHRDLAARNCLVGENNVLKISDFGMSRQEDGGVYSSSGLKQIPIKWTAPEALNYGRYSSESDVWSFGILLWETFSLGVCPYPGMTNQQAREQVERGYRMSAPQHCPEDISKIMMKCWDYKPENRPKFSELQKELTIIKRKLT
Assay [4] has as its target Cyclin-dependent kinase 9 (Homo sapiens) (UniProt P50750). The experiment in a line: Inhibition of CDK9 Lys2 labeling site in human A-375 cells at 0.05 uM by KiNativ Profiling analysis relative to control. Format: cell-based.
Assay [5] addresses 5'-AMP-activated protein kinase catalytic subunit alpha-1 (Homo sapiens) (UniProt Q13131). The experiment in a line: Inhibition of AMPKa1 Lys1 labeling site in human A-375 cells at 5 uM by KiNativ Profiling analysis relative to control. Type of assay: cell-based. Put shortly: as §1
Assay [6] deals with Serine/threonine-protein kinase 25 (Homo sapiens) (UniProt O00506). The experiment in a line: Inhibition of YSK1 ACT labeling site in human A-375 cells at 5 uM by KiNativ Profiling analysis relative to control. Format: cell-based.
Sequence of Serine/threonine-protein kinase 25 (Homo sapiens) (O00506 whole entry, looked up): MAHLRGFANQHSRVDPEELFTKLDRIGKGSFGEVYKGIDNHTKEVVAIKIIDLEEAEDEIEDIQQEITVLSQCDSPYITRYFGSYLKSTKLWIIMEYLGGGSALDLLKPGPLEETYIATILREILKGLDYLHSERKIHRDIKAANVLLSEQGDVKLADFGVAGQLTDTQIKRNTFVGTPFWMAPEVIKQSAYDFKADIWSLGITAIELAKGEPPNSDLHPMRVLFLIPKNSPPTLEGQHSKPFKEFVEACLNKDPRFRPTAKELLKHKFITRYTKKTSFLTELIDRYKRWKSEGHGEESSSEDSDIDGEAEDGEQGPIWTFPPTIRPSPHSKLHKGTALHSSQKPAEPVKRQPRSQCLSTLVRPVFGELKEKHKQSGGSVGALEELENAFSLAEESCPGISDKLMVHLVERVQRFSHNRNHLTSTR
The target of assay [7] is T1, Serine/threonine-protein kinase Nek9 (Homo sapiens) (UniProt Q8TD19).
T1 sequence (whole entry): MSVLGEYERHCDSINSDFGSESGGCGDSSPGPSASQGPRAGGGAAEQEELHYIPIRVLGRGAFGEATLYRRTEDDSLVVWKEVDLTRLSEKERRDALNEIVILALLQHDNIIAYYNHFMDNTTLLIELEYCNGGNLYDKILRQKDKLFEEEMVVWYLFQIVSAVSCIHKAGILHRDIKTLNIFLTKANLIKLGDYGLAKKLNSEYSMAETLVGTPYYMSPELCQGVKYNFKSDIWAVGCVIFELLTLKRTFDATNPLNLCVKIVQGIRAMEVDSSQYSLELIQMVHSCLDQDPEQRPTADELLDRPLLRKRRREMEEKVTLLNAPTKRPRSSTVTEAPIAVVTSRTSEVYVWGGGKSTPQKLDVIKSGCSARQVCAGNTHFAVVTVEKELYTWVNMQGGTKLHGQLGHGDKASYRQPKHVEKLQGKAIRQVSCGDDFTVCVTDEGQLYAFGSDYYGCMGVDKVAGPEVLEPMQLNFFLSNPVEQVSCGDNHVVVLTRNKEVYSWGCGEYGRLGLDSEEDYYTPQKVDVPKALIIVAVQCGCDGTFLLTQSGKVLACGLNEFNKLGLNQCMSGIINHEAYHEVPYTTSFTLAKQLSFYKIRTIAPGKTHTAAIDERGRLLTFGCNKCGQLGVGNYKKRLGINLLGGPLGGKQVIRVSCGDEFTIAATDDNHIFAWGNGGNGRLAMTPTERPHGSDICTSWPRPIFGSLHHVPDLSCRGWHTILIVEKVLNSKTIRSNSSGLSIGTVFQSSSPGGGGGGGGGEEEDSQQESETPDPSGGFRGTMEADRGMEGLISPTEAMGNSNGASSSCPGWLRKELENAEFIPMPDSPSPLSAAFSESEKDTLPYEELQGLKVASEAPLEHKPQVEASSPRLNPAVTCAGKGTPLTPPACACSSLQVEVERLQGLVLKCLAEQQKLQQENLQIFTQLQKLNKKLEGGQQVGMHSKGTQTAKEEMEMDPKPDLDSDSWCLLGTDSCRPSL
Kind of assay: Inhibition of NEK9 Lys1 labeling site harbouring TEDDSLVVWKEVDLTR in human A-375 cells at 0.05 uM by KiNativ Profiling analysis relative to control. Type of assay: cell-based.

The target of assay [8] is T2, Serine/threonine-protein kinase greatwall (Homo sapiens) (UniProt Q96GX5).
T2 sequence (whole entry): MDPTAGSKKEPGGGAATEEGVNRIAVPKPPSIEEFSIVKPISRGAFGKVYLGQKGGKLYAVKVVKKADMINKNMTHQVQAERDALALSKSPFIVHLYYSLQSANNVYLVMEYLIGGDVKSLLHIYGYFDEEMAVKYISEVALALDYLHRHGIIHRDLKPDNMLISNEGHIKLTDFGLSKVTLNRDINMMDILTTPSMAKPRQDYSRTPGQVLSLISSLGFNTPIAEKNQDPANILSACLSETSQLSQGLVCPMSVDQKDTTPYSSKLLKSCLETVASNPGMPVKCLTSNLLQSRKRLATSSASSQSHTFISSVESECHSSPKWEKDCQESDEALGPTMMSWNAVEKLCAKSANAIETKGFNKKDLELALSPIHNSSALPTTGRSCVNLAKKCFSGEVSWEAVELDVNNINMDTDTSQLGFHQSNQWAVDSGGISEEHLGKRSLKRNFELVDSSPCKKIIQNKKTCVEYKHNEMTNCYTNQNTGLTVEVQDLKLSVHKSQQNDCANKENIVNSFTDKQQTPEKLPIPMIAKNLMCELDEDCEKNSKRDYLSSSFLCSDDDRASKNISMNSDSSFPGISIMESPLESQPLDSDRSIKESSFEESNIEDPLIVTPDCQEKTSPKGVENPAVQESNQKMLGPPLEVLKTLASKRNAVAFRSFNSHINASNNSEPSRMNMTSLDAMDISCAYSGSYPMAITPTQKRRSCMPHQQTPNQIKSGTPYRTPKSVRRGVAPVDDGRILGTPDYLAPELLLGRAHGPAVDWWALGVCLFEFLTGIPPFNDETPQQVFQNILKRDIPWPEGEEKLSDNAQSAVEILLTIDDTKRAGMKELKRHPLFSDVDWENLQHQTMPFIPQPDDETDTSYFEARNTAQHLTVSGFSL
Kind of assay: Inhibition of MASTL ATP Loop labeling site in human A-375 cells at 0.5 uM by KiNativ Profiling analysis relative to control. Type of assay: cell-based.

Assay [9] addresses Epidermal growth factor receptor (Homo sapiens) (UniProt P00533). Kind of assay: Inhibition of EGFR ACT labeling site harbouring LLGAEEKEYHAEGGKVPIK in human A-375 cells at 0.5 uM by KiNativ Profiling analysis relative to control. Type of assay: cell-based. An outline of the steps: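 Live A375 melanoma cells were treated with compound at 0.5 or 5 μM, then lysed. Lysates were labeled with a lysine-reactive ATP or ADP-biotin probe. The read-out was protection of each kinase probe-labeling site from labeling, relative to control.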

Assay [10] has as its target RAC-beta serine/threonine-protein kinase (Homo sapiens) (UniProt P31751). Kind of assay: Inhibition of AKT2 ATP Loop labeling site in human A-375 cells at 0.5 uM by KiNativ Profiling analysis relative to control. Format: cell-based. Put shortly:
as §1

Assay [11] addresses Calcium/calmodulin-dependent protein kinase type 1 (Homo sapiens) (UniProt Q14012). The experiment in a line: Inhibition of CAMK1 alpha Lys1 labeling site in human Huh-7 cell lysate at 1 uM by KiNativ Profiling analysis relative to control. Format: subcellular.

Sequence of Cyclin-dependent kinase 9 (Homo sapiens) (P50750 whole entry): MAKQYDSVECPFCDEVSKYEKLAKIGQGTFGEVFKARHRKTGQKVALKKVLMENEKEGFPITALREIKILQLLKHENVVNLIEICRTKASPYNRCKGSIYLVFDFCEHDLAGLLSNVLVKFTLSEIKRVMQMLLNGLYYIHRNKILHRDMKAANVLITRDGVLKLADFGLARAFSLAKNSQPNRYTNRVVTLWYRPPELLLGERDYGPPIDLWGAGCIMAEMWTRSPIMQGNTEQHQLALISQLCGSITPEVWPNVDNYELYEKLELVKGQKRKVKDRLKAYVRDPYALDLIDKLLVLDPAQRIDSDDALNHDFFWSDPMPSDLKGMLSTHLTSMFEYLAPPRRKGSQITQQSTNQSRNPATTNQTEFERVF
Sequence of RAC-beta serine/threonine-protein kinase (Homo sapiens) (P31751 whole entry): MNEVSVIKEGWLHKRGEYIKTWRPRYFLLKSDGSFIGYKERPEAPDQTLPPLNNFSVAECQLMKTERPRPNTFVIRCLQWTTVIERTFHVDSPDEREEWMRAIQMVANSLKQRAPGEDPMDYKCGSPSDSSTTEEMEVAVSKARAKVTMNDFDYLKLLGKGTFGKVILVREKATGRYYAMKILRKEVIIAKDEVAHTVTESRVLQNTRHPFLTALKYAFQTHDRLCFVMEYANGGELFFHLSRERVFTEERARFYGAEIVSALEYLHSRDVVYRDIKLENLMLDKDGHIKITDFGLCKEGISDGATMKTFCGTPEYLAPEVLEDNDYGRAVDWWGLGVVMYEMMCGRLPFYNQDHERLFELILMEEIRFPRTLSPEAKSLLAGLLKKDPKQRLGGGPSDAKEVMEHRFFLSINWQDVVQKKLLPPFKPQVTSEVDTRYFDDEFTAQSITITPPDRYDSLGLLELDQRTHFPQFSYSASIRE
Sequence of 5'-AMP-activated protein kinase catalytic subunit alpha-1 (Homo sapiens) (Q13131 whole entry, looked up): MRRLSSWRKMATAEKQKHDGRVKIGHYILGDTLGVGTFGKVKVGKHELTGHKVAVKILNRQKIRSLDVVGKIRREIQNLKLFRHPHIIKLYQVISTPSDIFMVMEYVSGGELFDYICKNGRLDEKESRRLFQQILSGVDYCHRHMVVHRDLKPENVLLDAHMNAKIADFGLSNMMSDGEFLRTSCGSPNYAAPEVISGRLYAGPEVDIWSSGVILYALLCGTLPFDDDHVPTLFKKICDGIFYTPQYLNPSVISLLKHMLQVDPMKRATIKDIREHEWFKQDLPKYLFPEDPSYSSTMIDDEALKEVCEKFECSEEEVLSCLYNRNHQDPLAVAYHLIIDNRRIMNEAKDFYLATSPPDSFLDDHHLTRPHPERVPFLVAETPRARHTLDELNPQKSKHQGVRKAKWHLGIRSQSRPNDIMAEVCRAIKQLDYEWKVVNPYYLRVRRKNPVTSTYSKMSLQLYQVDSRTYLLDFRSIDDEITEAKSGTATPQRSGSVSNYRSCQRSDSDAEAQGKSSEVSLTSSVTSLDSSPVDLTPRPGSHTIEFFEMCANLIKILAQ
Sequence of Calcium/calmodulin-dependent protein kinase type 1 (Homo sapiens) (Q14012 whole entry, looked up): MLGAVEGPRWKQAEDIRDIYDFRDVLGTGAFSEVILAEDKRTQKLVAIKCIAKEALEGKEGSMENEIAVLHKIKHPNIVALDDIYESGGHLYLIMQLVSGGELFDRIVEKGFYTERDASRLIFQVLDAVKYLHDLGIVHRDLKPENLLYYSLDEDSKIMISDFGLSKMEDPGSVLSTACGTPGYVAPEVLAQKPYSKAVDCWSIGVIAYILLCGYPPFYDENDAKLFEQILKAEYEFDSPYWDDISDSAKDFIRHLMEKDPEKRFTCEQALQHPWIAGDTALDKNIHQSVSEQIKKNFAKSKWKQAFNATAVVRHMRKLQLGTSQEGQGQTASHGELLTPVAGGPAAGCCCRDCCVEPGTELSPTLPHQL
Sequence of Mitogen-activated protein kinase kinase kinase kinase 4 (O95819 2-1239 limits assumed): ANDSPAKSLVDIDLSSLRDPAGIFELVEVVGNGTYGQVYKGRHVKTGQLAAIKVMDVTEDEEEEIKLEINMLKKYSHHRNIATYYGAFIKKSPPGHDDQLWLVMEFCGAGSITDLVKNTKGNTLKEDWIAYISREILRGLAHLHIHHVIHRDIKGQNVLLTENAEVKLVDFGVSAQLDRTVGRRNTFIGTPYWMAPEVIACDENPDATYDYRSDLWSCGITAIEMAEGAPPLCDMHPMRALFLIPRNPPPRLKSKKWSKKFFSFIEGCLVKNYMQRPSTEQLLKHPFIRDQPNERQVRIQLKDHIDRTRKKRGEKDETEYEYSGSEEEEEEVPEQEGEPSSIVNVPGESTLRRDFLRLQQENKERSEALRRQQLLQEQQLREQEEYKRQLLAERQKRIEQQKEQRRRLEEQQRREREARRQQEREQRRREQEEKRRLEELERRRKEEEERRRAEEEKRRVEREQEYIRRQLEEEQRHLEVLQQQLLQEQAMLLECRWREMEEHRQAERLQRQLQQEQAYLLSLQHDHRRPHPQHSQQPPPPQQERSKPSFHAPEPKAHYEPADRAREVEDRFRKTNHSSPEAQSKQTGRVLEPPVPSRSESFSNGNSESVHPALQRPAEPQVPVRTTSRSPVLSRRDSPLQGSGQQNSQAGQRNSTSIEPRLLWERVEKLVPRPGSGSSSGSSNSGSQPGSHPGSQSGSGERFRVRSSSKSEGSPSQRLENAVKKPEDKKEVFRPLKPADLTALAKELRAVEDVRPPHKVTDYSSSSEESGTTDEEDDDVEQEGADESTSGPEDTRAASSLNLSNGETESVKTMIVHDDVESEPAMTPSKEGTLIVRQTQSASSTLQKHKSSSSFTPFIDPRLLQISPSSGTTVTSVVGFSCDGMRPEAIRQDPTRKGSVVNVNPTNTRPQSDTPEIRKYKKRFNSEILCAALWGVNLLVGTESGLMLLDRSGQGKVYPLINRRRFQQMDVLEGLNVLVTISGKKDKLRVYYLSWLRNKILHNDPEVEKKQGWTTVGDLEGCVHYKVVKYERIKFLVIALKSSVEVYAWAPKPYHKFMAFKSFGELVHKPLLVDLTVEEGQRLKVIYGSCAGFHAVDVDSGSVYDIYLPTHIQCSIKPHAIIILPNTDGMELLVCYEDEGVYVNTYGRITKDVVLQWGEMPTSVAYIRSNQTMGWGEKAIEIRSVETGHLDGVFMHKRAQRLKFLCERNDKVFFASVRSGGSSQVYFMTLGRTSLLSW

As to `CCN1CCN(Cc2ccc(NC(=O)c3ccc(C)c(/C=C/c4cnc5[nH]ccc5c4OC)c3)cc2C(F)(F)F)CC1`, the inhibition in assay [1] is 26.3%; in [2], 15%; in assay [3], -9.9%; in assay [4], 10.7%; in assay [5], 37%; in [6], 13.7%. Moreover, the inhibition in assay [7] is -2.6%; in [8] it was 0.2%; in [9], -0.5%; in assay [10], 25.1%.
As for `CNc1cc(Oc2cc(C(=O)Nc3cc(-n4cnc(C)c4)cc(C(F)(F)F)c3)ccc2C)ncn1`, in assay [11], the inhibition turned out to be 5%.
Take `CCN1CCN(Cc2ccc(NC(=O)c3ccc(C)c(Oc4ccnc5[nH]ccc45)c3)cc2C(F)(F)F)CC1`: the inhibition in assay [1] is 75.6%; in assay [2], -1%; in assay [3], 62%; in assay [4], 15.4%; in assay [5], 11.6%; in assay [6] it was 35.1%. The inhibition was 18.9% in assay [7], 11.4% in [8], 4.8% in assay [9] and -1.8% in [10].
As to `CNc1cc(Oc2cc(C(=O)Nc3cc(N4CCN(C)CC4)cc(C(F)(F)F)c3)ccc2C)ncn1`, in [11], the inhibition was determined as 8.8%.

In general, inhibition refers to the change of the read-out against control, counted positive when it falls.
